Results from paper PMC4701204 (Chemistry & biology, 2015).
“Also recorded” adds a separate entry of the source.

Experiments:
RAD51 = RAD51 (Homo sapiens, UniProt Q06609); assay: Fluorescence polarization; assay type: binding; details: in vitro, FP, 280 nM RAD51, 1 mM ATP
Outline: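 Human RAD51 (280 nM) with 1 mM ATP, 10 nM FAM-labelled ssDNA and varied test compound in pH 7.5 Tris buffer (25 mM NaCl, 0.5 mM MgCl2, 1 mM DTT, 0.01% NP-40, 0.1 mg/mL BSA). Incubated 30 min at room temp, then fluorescence polarization read. Inhibition of ssDNA binding taken from FP.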

RecA = RecA (Escherichia coli, UniProt P0A7G6); assay: Effect on RecA in vitro; assay type: biochemical; details: Supplementary Fig. 1
HR in U20S cells = assay: HR GFP reporter assay; assay type: cell-based
HEK293T cells = assay: eGFP-RAD52 foci formation after ionizing radiation; assay type: cell-based
Outline: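 HEK293T cells expressing eGFP-RAD52 treated with test compound at several concentrations and exposed to ionizing radiation. DAPI-counterstained nuclei imaged, and the percent of cells with ≥ 5 eGFP-RAD52 foci scored. Values are average ± s.e.m. of 3 independent experiments; two-tailed Student's t-test.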

SSA in U20S cells = assay: SSA GFP reporter assay; assay type: cell-based; details: 5 μM
Outline: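 U20S cells carrying an SSA reporter exposed to test compounds at 5 μM. RAD52 siRNA versus scrambled siRNA serves as pathway control, with knockdown checked by western blot. Values are mean ± s.e.m. of triplicates, some from 3 separate experiments; two-tailed Student's t-test.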

[1] = molecular target: RAD52 1-209 (ssDNA binding domain) (Homo sapiens, UniProt P43351); assay: Fluorescence polarization
[2] = system: BRCA1 deficient CML patient cells; assay: Clonogenic survival; assay type: cell-based
Outline: (§1)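 Colony-forming survival of BRCA-deficient and BRCA-proficient leukemia patient cells after test compound or olaparib. Each data point pools cells from 3 different patients. Mean ± s.e.m. of 3 independent experiments.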

[3] = system: MDA-MB-436 cells complemented with BRCA1; assay: eGFP-RAD52 foci formation after ionizing radiation; assay type: cell-based; details: MDA-MB-436 BRCA1 complemented
Outline: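 BRCA1-complemented MDA-MB-436 cells expressing eGFP-RAD52 were given test compound, then ionizing radiation, with or without IR as control. Nuclei stained with DAPI. Cells with ≥5 eGFP-RAD52 foci counted as percent of total. Mean ± s.e.m. of 3 independent experiments.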

MDA-MB-436 cells = assay: γH2AX foci; assay type: cell-based; details: more pronounced in BRCA deficient cells
AML patient cells = assay: Clonogenic survival; assay type: cell-based
Outline: as §1

NHEJ in U20S cells = assay: NHEJ GFP reporter assay; assay type: cell-based; details: 5 μM
Outline: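 NHEJ GFP reporter in U2OS cells, run with or without 5 μM test compound. Mean ± s.e.m. of two separate experiments, each in triplicate.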

[4] = molecular target: T1, RAD52 1-209 undecamer ring (Homo sapiens, UniProt P43351); assay: Light scattering of RAD52 1-209; assay type: biochemical
T1 sequence (P43351 1-209): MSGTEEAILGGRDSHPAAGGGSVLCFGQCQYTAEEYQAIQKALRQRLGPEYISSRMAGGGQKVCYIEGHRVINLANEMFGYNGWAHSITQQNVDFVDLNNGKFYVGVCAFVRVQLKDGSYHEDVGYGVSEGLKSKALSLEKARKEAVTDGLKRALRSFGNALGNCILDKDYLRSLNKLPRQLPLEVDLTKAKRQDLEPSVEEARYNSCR
Outline: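 RAD52 1-209 (purified by a published method) incubated with or without test compound in 1 M or 0.15 M NaCl. Species sizes measured by light scattering. Buffer-only and compound-only controls included.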

[5] = system: BRCA deficient cells (VC8, HCC1937); assay: Annexin V staining; assay type: cell-based; details: BRCA deficient vs proficient cells
[6] = molecular target: T1, RAD52 1-209 undecamer ring; assay: Native gel electrophoresis of RAD52 1-209 composition; assay type: biochemical
[7] = system: HCC1937 cells (BRCA1 deficient); assay: Cell viability; assay type: cell-based; details: 5 μM 6-OH-dopa
Outline: (§2)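 Each BRCA-deficient line tested alongside its BRCA-proficient counterpart after single-concentration test compound (olaparib or siRNA in some panels). Relative viability reported as mean ± s.e.m. of triplicates, with two-tailed Student's t-test.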

ssDNA = assay: Interaction of small molecule with ssDNA; assay type: binding; details: Supplementary Fig. 1
[8] = system: VC8 cells (BRCA2 defective); assay: Cell viability / proliferation; assay type: cell-based, Chinese hamster; details: 75 μM 6-OH-dopa
Outline: as §2

RAD52 WT = molecular target: T2, RAD52 WT (Homo sapiens, UniProt P43351); assay: Fluorescence polarization; assay type: binding; details: for Inhibition of RAD52 ssDNA binding: in vitro, Supplementary Fig. 1
T2 sequence (P43351 1-418): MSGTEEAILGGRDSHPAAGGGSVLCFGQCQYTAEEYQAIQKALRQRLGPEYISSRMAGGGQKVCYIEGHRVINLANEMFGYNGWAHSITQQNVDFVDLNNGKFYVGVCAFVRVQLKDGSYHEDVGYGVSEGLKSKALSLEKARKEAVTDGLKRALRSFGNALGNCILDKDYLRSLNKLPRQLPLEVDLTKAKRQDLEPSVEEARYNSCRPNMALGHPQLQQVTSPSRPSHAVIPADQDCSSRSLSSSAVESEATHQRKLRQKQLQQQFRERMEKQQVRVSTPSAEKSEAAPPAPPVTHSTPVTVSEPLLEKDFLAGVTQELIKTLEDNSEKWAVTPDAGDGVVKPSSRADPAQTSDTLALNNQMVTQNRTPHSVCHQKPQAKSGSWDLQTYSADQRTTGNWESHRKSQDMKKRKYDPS

[9] = system: BRCA deficient and proficient cell lines; assay: Clonogenic survival assay; assay type: cell-based
Outline: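 Clonogenic survival of BRCA-deficient and BRCA-proficient cell lines treated with test compound or olaparib. Mean ± s.e.m. of 3 independent experiments.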

[10] = system: BCR-ABL transformed murine hematopoietic 32Dcl3 cells expressing eGFP-RAD52; assay: eGFP-RAD52 foci formation after cisplatin; assay type: cell-based; details: cisplatin treated 32Dcl3 BCR-ABL cells
Outline: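 Cells expressing eGFP-RAD52 pre-incubated with DMSO or test compound at several concentrations, then treated with cisplatin. Fraction of cells with eGFP-RAD52 foci scored by fluorescence microscopy. Values are mean ± s.e.m. of triplicates; two-tailed Student's t-test.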

[11] = system: MDA-MB-436 cells (BRCA1 deficient and BRCA1 complemented); assay: Cell viability; assay type: cell-based; details: for Viability of BRCA1 deficient MDA-MB-436 cells: 3 day time course, 20 μM 6-OH-dopa
Outline: as §2

[12] = system: CAPAN-1 cells (BRCA2 defective); assay: Cell viability / proliferation; assay type: cell-based; details: 10 μM 6-OH-dopa, 20 μM olaparib
Outline: as §2

RAD52-ssDNA complexes = RAD52-ssDNA complexes (Homo sapiens, UniProt P43351); assay: Dissociation of pre-formed RAD52-ssDNA complexes; assay type: binding; details: 30 μM, FP measured 2 min after addition
Outline: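 RAD52–ssDNA complexes pre-formed and equilibrated for 30 min before 30 μM test compound was added. FP read 2 min later against a DNA-only control, with mean ± s.d. of 3 independent experiments. Dissociation was also tested by EMSA on non-denaturing gels.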

RAD52 = RAD52 (Homo sapiens, UniProt P43351); assay: EMSA with excess ssDNA substrate; assay type: binding; details: 25 μM
Outline: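 RAD52 binding to an excess of Cy3-labelled ssDNA substrate in the presence of 25 μM test compound. Complexes resolved by EMSA on a non-denaturing gel.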

light scattering [13] = molecular target: the molecule itself; assay: light scattering
light scattering [14] = molecular target: the molecule itself; assay: light scattering; remark: listed apart in the source
native gel or EMSA = molecular target: the molecule itself; assay: native gel or EMSA

Chain of RAD51 (Q06609 whole entry, species assumed): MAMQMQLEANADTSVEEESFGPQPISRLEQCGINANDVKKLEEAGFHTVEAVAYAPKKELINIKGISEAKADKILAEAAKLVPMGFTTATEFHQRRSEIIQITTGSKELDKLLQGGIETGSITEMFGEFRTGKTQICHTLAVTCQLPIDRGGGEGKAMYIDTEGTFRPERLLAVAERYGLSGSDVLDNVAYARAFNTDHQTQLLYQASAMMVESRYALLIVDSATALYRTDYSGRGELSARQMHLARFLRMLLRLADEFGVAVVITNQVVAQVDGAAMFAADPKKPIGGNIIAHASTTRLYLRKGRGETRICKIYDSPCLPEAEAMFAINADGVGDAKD
Chain of RecA (P0A7G6 whole entry, species assumed): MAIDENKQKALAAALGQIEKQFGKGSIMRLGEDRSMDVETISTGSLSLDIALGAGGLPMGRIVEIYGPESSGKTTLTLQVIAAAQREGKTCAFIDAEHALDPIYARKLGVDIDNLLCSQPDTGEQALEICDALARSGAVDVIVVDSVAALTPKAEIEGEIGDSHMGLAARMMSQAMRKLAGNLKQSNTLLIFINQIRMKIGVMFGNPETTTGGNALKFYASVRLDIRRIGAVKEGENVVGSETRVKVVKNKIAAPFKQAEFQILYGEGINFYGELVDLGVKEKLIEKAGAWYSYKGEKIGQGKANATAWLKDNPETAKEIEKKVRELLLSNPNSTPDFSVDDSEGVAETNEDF

NC(Cc1cc(O)c(O)cc1O)C(=O)O (racemic) [6-OH-dopa, 6-hydroxy-DL-dopa]
Effect on RAD51 (RAD51): little or no effect; also recorded: no effect
Effect on RecA (RecA): very little effect
Effect on HR when RAD52 was suppressed (HR in U20S cells; RAD52 siRNA): had no effect on HR
Effect on HR (HR in U20S cells; U20S cells, 5 μM): little or no reduction in HR
eGFP-RAD52 foci (HEK293T cells): decreased the number of eGFP-RAD52 foci in a dose dependent manner
Effect on SSA (SSA in U20S cells): consistently inhibited SSA
IC50 [1]: 1600 nM
Survival of BRCA1 deficient CML patient cells [2]: significant reduction in the survival
eGFP-RAD52 foci [3]: inhibited eGFP-RAD52 foci
DNA damage indicated by γH2AX foci (MDA-MB-436 cells): substantial increase in DNA damage
Colony formation by AML patient cells expressing normal levels of BRCA1/2 (AML patient cells): little effects
Effect on NHEJ (NHEJ in U20S cells): only slightly inhibited NHEJ
Size of RAD52 1-209 species produced ([4]; high salt (1 M NaCl)): 48.3 kDa
Size of RAD52 1-209 species produced ([4]; low salt (0.15 M NaCl)): 48.3 kDa
Undecamers (270 kDa) converted into dimers (48.3 kDa) ([4]; low salt (0.15 M NaCl)): 100%
Apoptosis indicated by annexin V staining [5]: specifically increased apoptosis
Effect on RAD52 1-209 composition [6]: dissociates RAD52 complexes
Viability of HCC1937 cells [7]: selectively reduced the viability
Interaction with ssDNA (ssDNA): does not interact with ssDNA
Proliferation of VC8 cells [8]: selectively halted the proliferation
IC50 (RAD52 WT): 1100 nM
Percent lower IC50 for RAD52 WT compared to RAD52 1-209 (RAD52 WT): 31%
Clonogenic survival of BRCA deficient cell lines [9]: inhibited the survival
Clonogenic survival of BRCA proficient cells ([9]; at the given doses): little or no effect
eGFP-RAD52 foci formation [10]: suppressed eGFP-RAD52 foci formation in a dose dependent manner
Viability of BRCA1 deficient MDA-MB-436 cells [11]: nearly identical reduction in viability
Viability of BRCA1 deficient MDA-MB-436 cells when RAD52 expression was suppressed ([11]; RAD52 siRNA): lost its ability to significantly reduce the viability
Proliferation of CAPAN-1 cells [12]: selectively halted the proliferation
Dissociation of pre-formed RAD52-ssDNA complexes (RAD52-ssDNA complexes): fully dissociated RAD52-ssDNA complexes
Inhibition of RAD52 in the presence of ~100-fold excess of ssDNA substrate (RAD52): continued to inhibit RAD52

NC(Cc1ccccc1O)C(=O)O (racemic) [DL-o-tyrosine, reference compound]
Effect on RAD52 1-209 composition [6]: had no effect on RAD52 1-209 composition
Inhibition of RAD52 ssDNA binding (RAD52 WT): failed to inhibit RAD52

N[C@H](C(=O)O)[C@H](O)c1ccc(O)c(O)c1 [L-DOPS, reference compound]
Effect on SSA (SSA in U20S cells): failed to inhibit SSA
Inhibition of RAD52 ssDNA binding (RAD52 WT): failed to inhibit

O=C(c1cc(Cc2n[nH]c(=O)c3ccccc23)ccc1F)N1CCN(C(=O)C2CC2)CC1 [olaparib, reference compound]
Colony formation by AML patient cells expressing normal levels of BRCA1/2 (AML patient cells): little effects
Viability of BRCA1 deficient MDA-MB-436 cells [11]: selectively reduced the viability

B1: RAD52 1-209 (RAD52 ssDNA binding domain, residues 1-209) (domain or fragment, human, UniProt P43351 1-209, looked up)
chain: MSGTEEAILGGRDSHPAAGGGSVLCFGQCQYTAEEYQAIQKALRQRLGPEYISSRMAGGGQKVCYIEGHRVINLANEMFGYNGWAHSITQQNVDFVDLNNGKFYVGVCAFVRVQLKDGSYHEDVGYGVSEGLKSKALSLEKARKEAVTDGLKRALRSFGNALGNCILDKDYLRSLNKLPRQLPLEVDLTKAKRQDLEPSVEEARYNSCR
stoichiometry N (light scattering [13]): 11
stoichiometry N (light scattering [14]): 2

B2: RAD52 WT (wild-type, full-length RAD52, Histidine-tagged) (natural protein, human, UniProt P43351 1-418, looked up)
chain: MSGTEEAILGGRDSHPAAGGGSVLCFGQCQYTAEEYQAIQKALRQRLGPEYISSRMAGGGQKVCYIEGHRVINLANEMFGYNGWAHSITQQNVDFVDLNNGKFYVGVCAFVRVQLKDGSYHEDVGYGVSEGLKSKALSLEKARKEAVTDGLKRALRSFGNALGNCILDKDYLRSLNKLPRQLPLEVDLTKAKRQDLEPSVEEARYNSCRPNMALGHPQLQQVTSPSRPSHAVIPADQDCSSRSLSSSAVESEATHQRKLRQKQLQQQFRERMEKQQVRVSTPSAEKSEAAPPAPPVTHSTPVTVSEPLLEKDFLAGVTQELIKTLEDNSEKWAVTPDAGDGVVKPSSRADPAQTSDTLALNNQMVTQNRTPHSVCHQKPQAKSGSWDLQTYSADQRTTGNWESHRKSQDMKKRKYDPS
stoichiometry N (native gel or EMSA): 14
